Assay results from PMC6726563 (Structure (London, England : 1993), 2019).

Experiments:
[1] = target: native integrins expressed on U87MG (human (endogenous in U87MG)); assay: flow cytometry on cells
[2] = target: recombinant integrin αVβ3 stably expressed on K562 cells (UniProt P06756); assay: flow cytometry on cells
[3] = target: native integrin α5β1 on K562 cells (human (endogenous in K562)) (UniProt P08648); assay: flow cytometry on cells
[4] = target: αVβ3** double mutant (β3-M180A and β3-R214G) transiently expressed on HEK293T cells (UniProt P06756); assay: flow cytometry on cells
αVβ3 [5] = conditions: ref Kimura et al., 2009a; cited from earlier work
integrins αVβ3 and α5β1 = assay: Integrin selectivity of knottins; assay type: binding
Human αVβ3 ectodomain = assay: Crystal structure of knottin bound to αVβ3 ectodomain; conditions: Mn2+
In short: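 Human αVβ3 ectodomain was expressed in insect cells and crystallized at 4 °C by hanging-drop vapor diffusion. Test compound (5 mM) was soaked into the crystals in well solution with 1 mM Mn2+ for 2–3 weeks. Crystals were harvested in 12% PEG 3500, 100 mM sodium acetate pH 4.5, 800 mM NaCl, 2 mM Mn2+ and 5 mM test compound. They were cryoprotected stepwise to 24% glycerol and flash frozen. Phases came from molecular replacement.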

αVβ3 [6] = conditions: ref Reynolds et al., 2009; cited from earlier work
[7] = system: patients with glioblastoma; conditions: ref Mason, 2015, cited from earlier work
αVβ3 [8] = conditions: ref Van Agthoven et al., 2014; Xiong et al., 2002; cited from earlier work
α5β1 = conditions: ref Kimura et al., 2009a; cited from earlier work

Chain of UniProt P08648 (P08648 42-1049, chain 1 of 2): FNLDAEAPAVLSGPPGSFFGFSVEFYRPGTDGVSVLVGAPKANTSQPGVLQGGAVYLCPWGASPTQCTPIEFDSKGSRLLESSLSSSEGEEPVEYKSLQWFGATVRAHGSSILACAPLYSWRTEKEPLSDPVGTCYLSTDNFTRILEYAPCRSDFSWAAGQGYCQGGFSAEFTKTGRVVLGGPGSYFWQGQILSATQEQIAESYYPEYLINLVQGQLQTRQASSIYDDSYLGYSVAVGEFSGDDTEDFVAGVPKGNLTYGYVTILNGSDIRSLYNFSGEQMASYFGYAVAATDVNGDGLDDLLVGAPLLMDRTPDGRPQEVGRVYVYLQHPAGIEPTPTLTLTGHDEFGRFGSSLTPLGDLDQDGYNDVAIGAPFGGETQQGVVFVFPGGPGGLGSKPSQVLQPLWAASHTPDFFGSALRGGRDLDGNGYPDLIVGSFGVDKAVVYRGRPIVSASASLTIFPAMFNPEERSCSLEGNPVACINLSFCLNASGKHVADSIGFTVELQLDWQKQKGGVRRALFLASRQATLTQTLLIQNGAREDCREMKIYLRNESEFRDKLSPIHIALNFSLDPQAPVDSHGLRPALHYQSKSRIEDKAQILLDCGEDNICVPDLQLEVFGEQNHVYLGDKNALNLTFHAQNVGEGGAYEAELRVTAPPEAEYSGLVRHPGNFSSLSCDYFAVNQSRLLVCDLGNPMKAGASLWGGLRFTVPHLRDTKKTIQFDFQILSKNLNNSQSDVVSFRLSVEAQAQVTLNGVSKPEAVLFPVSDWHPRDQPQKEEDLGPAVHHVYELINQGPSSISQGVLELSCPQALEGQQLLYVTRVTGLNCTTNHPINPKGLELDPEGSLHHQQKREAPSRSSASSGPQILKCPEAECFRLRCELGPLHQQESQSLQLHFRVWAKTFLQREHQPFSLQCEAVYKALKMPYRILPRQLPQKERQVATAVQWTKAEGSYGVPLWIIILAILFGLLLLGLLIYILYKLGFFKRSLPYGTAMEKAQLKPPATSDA
Chain of UniProt P08648 (P05556 21-798, chain 2 of 2, further chain): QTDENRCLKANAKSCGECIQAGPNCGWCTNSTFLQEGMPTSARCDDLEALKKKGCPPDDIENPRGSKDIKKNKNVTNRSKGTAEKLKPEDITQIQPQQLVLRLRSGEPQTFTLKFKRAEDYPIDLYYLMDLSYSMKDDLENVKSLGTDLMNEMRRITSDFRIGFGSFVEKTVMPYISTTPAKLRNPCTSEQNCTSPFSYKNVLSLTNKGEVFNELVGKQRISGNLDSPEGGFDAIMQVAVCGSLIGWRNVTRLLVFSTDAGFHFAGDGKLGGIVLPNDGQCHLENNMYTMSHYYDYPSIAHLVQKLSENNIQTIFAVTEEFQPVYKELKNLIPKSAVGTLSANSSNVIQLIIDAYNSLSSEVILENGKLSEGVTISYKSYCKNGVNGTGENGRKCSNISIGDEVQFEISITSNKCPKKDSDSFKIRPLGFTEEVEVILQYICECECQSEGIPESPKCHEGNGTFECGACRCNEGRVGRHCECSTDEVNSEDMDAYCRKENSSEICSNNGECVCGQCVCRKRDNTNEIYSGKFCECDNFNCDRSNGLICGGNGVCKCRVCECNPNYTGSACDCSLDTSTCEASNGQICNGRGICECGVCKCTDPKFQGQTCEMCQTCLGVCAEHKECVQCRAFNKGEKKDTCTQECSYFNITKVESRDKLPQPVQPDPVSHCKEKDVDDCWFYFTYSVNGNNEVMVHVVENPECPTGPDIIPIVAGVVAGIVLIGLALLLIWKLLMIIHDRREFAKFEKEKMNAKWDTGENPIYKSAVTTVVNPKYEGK

2.5F-Fc fusion protein
Kd [1]: 5.9 nM
Kd [2]: 6.9 nM
Kd [3]: 9.2 nM

Alexa-647-labeled knottin 2.5F (designed binder)
percent of binding to wt-αVβ3 [4]: 85%

QG^5RGDWA^10P (disulfide) [2.5D]
affinity to αVβ3 (in words) (αVβ3 [5]): nanomolar affinity
integrin selectivity (in words) (integrins αVβ3 and α5β1): αVβ3-specific
agonist character inferred from βA domain conformational change (Human αVβ3 ectodomain): partial agonists

2.5D-Fc fusion protein
Kd [1]: 1.7 nM
Kd [2]: 1.4 nM

cilengitide: partial agonist targeting αVβ3
agonist-like behavior (in words) (αVβ3 [6]): agonist-like behavior
pharmacokinetics (in words) ([7]; likely related to failure in glioblastoma): unfavorable pharmacokinetics
survival of patients (in words) ([7]; primary targeting of αVβ3): failed to prolong survival of patients with glioblastoma
agonist/antagonist character at αVβ3 (αVβ3 [8]): partial agonist

RP^5RGDNP^10P (disulfide) [2.5F]
affinity to αVβ3 (in words) (αVβ3 [5]): nanomolar affinity
integrin selectivity (in words) (integrins αVβ3 and α5β1): binds both αVβ3 and α5β1
agonist character inferred from βA domain conformational change (Human αVβ3 ectodomain): partial agonists
affinity to α5β1 (in words) (α5β1): nanomolar affinity

Alexa-647-labeled knottin 2.5D (designed binder)
percent of binding to wt-αVβ3 [4]: 28%
